From ChEMBL document CHEMBL4340532, “Design, synthesis, and biological evaluation of novel 2'-deoxy-2'-fluoro-2'-C-methyl 8-azanebularine derivatives as potent anti-HBV agents” (Bioorg Med Chem Lett, 2019)

Assays:
[1] = Cytotoxicity against human HepG2 cells supplemented with fresh medium containing compound every 3 days for 9 days measured post-last dose by MTT assay; assay type: cell-based
Outline: (§1)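 HepG2 cells were exposed to compound for 3 or 9 days and viability was read by MTT assay. CC50 is the concentration causing 50% cytotoxicity. Results are mean ± SD of three experiments.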

[2] = Cytotoxicity against human HepG2 cells after 3 days by MTT assay; assay type: cell-based; outline: as §1
Hepatitis B virus [3] = test: Antiviral activity against Hepatitis B virus infected in human HepG2.2.15 cells assessed as inhibition of HBeAg secretion at 20 uM supplemented with fresh medium containing compound every 3 days for 6 days and measured on day 9 by ELISA relative to control; assay type: functional
Outline: (§2)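 HepG2.2.15 cells were exposed to compound for up to 9 days. The initial screen used 20 µM for 9 days, with lamivudine (20 µM) as positive control. Follow-up used 10, 20 or 40 µM sampled at days 3, 6 and 9. HBsAg and HBeAg were quantified in culture supernatant by ELISA and compared with a no-drug control. Results are mean ± SD of three experiments.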

Hepatitis B virus [4] = test: Antiviral activity against Hepatitis B virus infected in human HepG2.2.15 cells assessed as inhibition of HBsAg secretion at 20 uM supplemented with fresh medium containing compound every 3 days for 6 days and measured on day 9 by ELISA relative to control; assay type: functional; outline: as §2
Hepatitis B virus [5] = test: Antiviral activity against Hepatitis B virus infected in human HepG2.2.15 cells assessed as inhibition of intracellular HBV DNA replication at 10 uM measured on day 3 by FQ-PCR analysis relative to control; assay type: functional; details: HepG2.2.15, 72 h
Outline: (§3)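 HepG2.2.15 cultures were treated at 10, 20 or 40 µM for 3, 6 and 9 days. Both intracellular and extracellular HBV DNA levels were then determined and compared with untreated cells.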

Hepatitis B virus [6] = test: Antiviral activity against Hepatitis B virus infected in human HepG2.2.15 cells assessed as inhibition of intracellular HBV DNA replication at 20 uM supplemented with fresh medium containing compound every 3 days for 6 days measured post-last dose by FQ-PCR analysis relative to control; assay type: functional; outline: as §3
Hepatitis B virus [7] = test: Antiviral activity against Hepatitis B virus infected in human HepG2.2.15 cells assessed as inhibition of intracellular HBV DNA replication at 10 uM supplemented with fresh medium containing compound every 3 days for 6 days measured post-last dose by FQ-PCR analysis relative to control; assay type: functional; outline: as §3
Hepatitis B virus [8] = test: Antiviral activity against Hepatitis B virus infected in human HepG2.2.15 cells assessed as inhibition of intracellular HBV DNA replication at 20 uM supplemented with fresh medium containing compound every 3 days for 9 days measured post-last dose by FQ-PCR analysis relative to control; assay type: functional; outline: as §3
Hepatitis B virus [9] = test: Antiviral activity against Hepatitis B virus infected in human HepG2.2.15 cells assessed as inhibition of intracellular HBV DNA replication at 10 uM supplemented with fresh medium containing compound every 3 days for 9 days measured post-last dose by FQ-PCR analysis relative to control; assay type: functional; outline: as §3
Hepatitis B virus [10] = test: Antiviral activity against Hepatitis B virus infected in human HepG2.2.15 cells assessed as inhibition of extracellular HBV DNA replication at 20 uM measured on day 3 by FQ-PCR analysis relative to control; assay type: functional; details: HepG2.2.15, 72 h; outline: as §3
Hepatitis B virus [11] = test: Antiviral activity against Hepatitis B virus infected in human HepG2.2.15 cells assessed as inhibition of extracellular HBV DNA replication at 40 uM measured on day 3 by FQ-PCR analysis relative to control; assay type: functional; details: HepG2.2.15, 72 h; outline: as §3
Hepatitis B virus [12] = test: Antiviral activity against Hepatitis B virus infected in human HepG2.2.15 cells assessed as inhibition of extracellular HBV DNA replication at 20 uM supplemented with fresh medium containing compound every 3 days for 6 days measured post-last dose by FQ-PCR analysis relative to control; assay type: functional; outline: as §3
Hepatitis B virus [13] = test: Antiviral activity against Hepatitis B virus infected in human HepG2.2.15 cells assessed as inhibition of extracellular HBV DNA replication at 10 uM supplemented with fresh medium containing compound every 3 days for 6 days measured post-last dose by FQ-PCR analysis relative to control; assay type: functional; outline: as §3
Hepatitis B virus [14] = test: Antiviral activity against Hepatitis B virus infected in human HepG2.2.15 cells assessed as inhibition of extracellular HBV DNA replication at 40 uM supplemented with fresh medium containing compound every 3 days for 9 days measured post-last dose by FQ-PCR analysis relative to control; assay type: functional; outline: as §3
Hepatitis B virus [15] = test: Antiviral activity against lamivudine-resistant Hepatitis B virus harboring L180M/M204V mutant infected in human HepG2.2.15 cells assessed as inhibition of intracellular HBV DNA replication at 10 uM measured on day 3 by FQ-PCR analysis relative to control; assay type: functional; details: HepG2.2.15, 72 h
Outline: (§4)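 Lamivudine-resistant cell line transfected with the L180M/M204V mutant, exposed to 10, 20 or 40 µM for 3, 6 or 9 days. Intracellular and extracellular HBV DNA levels measured.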

Hepatitis B virus [16] = test: Antiviral activity against lamivudine-resistant Hepatitis B virus harboring L180M/M204V mutant infected in human HepG2.2.15 cells assessed as inhibition of intracellular HBV DNA replication at 20 uM supplemented with fresh medium containing compound every 3 days for 6 days measured post-last dose by FQ-PCR analysis relative to control; assay type: functional; outline: as §4
Hepatitis B virus [17] = test: Antiviral activity against lamivudine-resistant Hepatitis B virus harboring L180M/M204V mutant infected in human HepG2.2.15 cells assessed as inhibition of intracellular HBV DNA replication at 40 uM supplemented with fresh medium containing compound every 3 days for 9 days measured post-last dose by FQ-PCR analysis relative to control; assay type: functional; outline: as §4
Hepatitis B virus [18] = test: Antiviral activity against lamivudine-resistant Hepatitis B virus harboring L180M/M204V mutant infected in human HepG2.2.15 cells assessed as inhibition of extracellular HBV DNA replication at 10 uM measured on day 3 by FQ-PCR analysis relative to control; assay type: functional; details: HepG2.2.15, 72 h; outline: as §4
Hepatitis B virus [19] = test: Antiviral activity against lamivudine-resistant Hepatitis B virus harboring L180M/M204V mutant infected in human HepG2.2.15 cells assessed as inhibition of extracellular HBV DNA replication at 40 uM measured on day 3 by FQ-PCR analysis relative to control; assay type: functional; details: HepG2.2.15, 72 h; outline: as §4
Hepatitis B virus [20] = test: Antiviral activity against lamivudine-resistant Hepatitis B virus harboring L180M/M204V mutant infected in human HepG2.2.15 cells assessed as inhibition of extracellular HBV DNA replication at 10 uM supplemented with fresh medium containing compound every 3 days for 9 days measured post-last dose by FQ-PCR analysis relative to control; assay type: functional; outline: as §4
Hepatitis B virus [21] = test: Antiviral activity against lamivudine-resistant Hepatitis B virus harboring L180M/M204V mutant infected in human HepG2.2.15 cells assessed as inhibition of extracellular HBV DNA replication at 40 uM supplemented with fresh medium containing compound every 3 days for 9 days measured post-last dose by FQ-PCR analysis relative to control; assay type: functional; outline: as §4
[22] = test system: HepG2 cells (Homo sapiens); test: Cytotoxicity against human HepG2 cells at 40 uM supplemented with fresh medium containing compound every 3 days for 9 days measured post-last dose
[23] = test system: HepG2 cells (Homo sapiens); test: as above; remark: listed apart in the source

## C[C@@]1(F)[C@H](O)[C@@H](CO)O[C@H]1n1nnc2c(Nc3ccc(Cl)cc3F)ncnc21
[1]
  CC50 at 216 h: 245 µM
[2]
  CC50 at 72 h: 409 µM
Hepatitis B virus [3]
  inhibition (INH): 31.6%
Hepatitis B virus [4]
  inhibition (INH): 39.7%
Hepatitis B virus [5]
  inhibition at 10 µM: 14%
Hepatitis B virus [6]
  inhibition (INH): 47%
Hepatitis B virus [7]
  inhibition (INH): 31.8%
Hepatitis B virus [8]
  inhibition (INH): 67.4%
Hepatitis B virus [9]
  inhibition (INH): 44.2%
Hepatitis B virus [10]
  inhibition at 20 µM: 24.5%
Hepatitis B virus [11]
  inhibition at 40 µM: 34.7%
Hepatitis B virus [12]
  inhibition (INH): 42.6%
Hepatitis B virus [13]
  inhibition (INH): 31.1%
Hepatitis B virus [14]
  inhibition (INH): 82.5%
Hepatitis B virus [15]
  inhibition at 10 µM: 5%
Hepatitis B virus [16]
  inhibition (INH): 41.6%
Hepatitis B virus [17]
  inhibition (INH): 76.4%
Hepatitis B virus [18]
  inhibition at 10 µM: 11%
Hepatitis B virus [19]
  inhibition at 40 µM: 45.2%
Hepatitis B virus [20]
  inhibition (INH): 32.1%
Hepatitis B virus [21]
  inhibition (INH): 83.6%
[22]
  inhibition (INH): 7.7%
[23]
  inhibition (INH): 7.7%
